# The campaign covered roughly 310,000 compounds. About 2,800 (0.9%) were called active.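 Rule for the calls: active = B-score of the integrated calcium signal more than 4 SD below the library mean, with starting fluorescence not abnormally high; inactive = the rest.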 The list comes from a sample in which actives are over-represented; it also holds similar structures and randomly drawn compounds.
# Assay: enhancers of RGS4 function in calcium signaling – cell-based, HEK293 M3R inducible RGS4, calcium flux, primary screen (AID 463111);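 for B-score: negative B-score means reduced calcium response which marks RGS4 activation or potentiation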
# Details: HEK293 M3R/inducible RGS4, carbachol calcium flux Fluo4, at 10 µM; stronger effect = lower value
# How it was run: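 Test system: HEK293 cells with stable M3R and inducible RGS4; also added: carbachol at ECmax as muscarinic agonist stimulus; schedule: dye loading 30 min 37 °C, buffer rest 30 min RT; technique: kinetic calcium fluorescence imaging with Fluo4-AM dye, 2 µM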
row,SMILES,B-score
1,CC1=C(C)CC2C(=O)N(c3cccc4ccccc34)C(=O)C2C1 (stereo not given),inactive
2,N/C(=N\OC(=O)COc1ccc([N+](=O)[O-])cc1)c1ccc(Br)cc1,inactive
3,CC(C)c1ccccc1OCC(O)CN(CC(O)COc1cccc2ccccc12)C(C)C (stereo not given),-10 (active)
4,COc1cc(C2OC(c3cc(OC)c(OC)c(OC)c3)C(C)C2C)cc(OC)c1OC (stereo not given),inactive
5,COc1ccc(-c2csc3ncnc(N4CCN(S(=O)(=O)c5cccc(F)c5)CC4)c23)cc1,-7.35 (active)
6,O=c1[nH]cccc1-c1nc2ccccc2n1Cc1ccc(Cl)cc1,inactive
7,CCOc1ccc2[nH]c(=O)c(CN(Cc3nnnn3CCc3ccccc3)CC3CCCO3)cc2c1 (stereo not given),inactive
8,CCOC(=O)N1CCN(C(=O)c2ccc(S(=O)(=O)Nc3cccc(C(F)(F)F)c3)cc2)CC1,inactive
9,COCCCNc1nc2ccccc2nc1NS(=O)(=O)c1ccc(F)cc1,inactive
10,COc1cccc(C(=O)N/N=C(\C)c2cccc(NC(=O)c3ccc(F)cc3)c2)c1OC,-7.56 (active)
11,CCOc1ccc(CNC(=O)C2CCC(=O)N2C2CCCC2)cc1OC (stereo not given),inactive
12,CCS(=O)(=O)C1=NSC2=NC(=O)/C(=C\c3cc(C)n(-c4cccc(OC)c4)c3C)C(=N)N21,-7.01 (active)
13,Cn1nccc1NC(=O)CC(CC(=O)O)c1ccccc1 (stereo not given),inactive
14,CCc1ccccc1NC(=O)[C@@H]1CCC(=O)N1C1OC(=O)c2c1ccc(OC)c2OC (stereo not given in full),-8.3 (active)
15,CCS(=O)(=O)Nc1ccc(C2=NN(C(C)=O)C(c3cccs3)C2)cc1 (stereo not given),inactive
16,CSc1ccc(NC(=O)/C=C/C(=O)O)cc1,inactive
17,C=CCOc1ccc(/C=C/C(=O)OCC(=O)NCC2CCCO2)cc1 (stereo not given),inactive
18,COc1ccc(C(=O)NC2CCCc3c2cnn3-c2cccc(C)c2C)c(OC)n1 (stereo not given),-10.2 (active)
19,COC(=O)c1ccccc1NC(=O)Cn1nc(C(F)(F)F)c2c1CCC2,inactive
20,CCOC(=O)CCCNC(=O)COC(=O)c1cc(Br)c(Br)s1,inactive
21,O=C(CCC1CCN(C(=O)c2cccc(Cl)c2F)CC1)Nc1ccccc1,inactive
22,Cc1ccc(S(=O)(=O)NCc2ccc(C(=O)NC3CCC(C)CC3)cc2)cc1 (stereo not given),inactive

row,SMILES,B-score
1,Clc1ccc(-c2ncc3ccccn23)c(Cl)c1,inactive
2,CC(CC(=O)N1CCN(S(=O)(=O)c2ccccc2)CC1)n1cncn1 (stereo not given),inactive
3,CC(C)C(c1nnnn1CCc1ccccc1)N1CCN(C(=O)c2ccco2)CC1 (stereo not given),-10.4 (active)
4,O=C(COc1ccc(Cl)cc1[N+](=O)[O-])N1CCCCC1,inactive
5,O=C(NC1(C(F)(F)F)NC(=O)N(Cc2cccnc2)C1=O)c1ccccc1Cl (stereo not given),inactive
6,O=C1/C(=C\c2ccsc2)NC(=S)N1c1ccccc1,inactive
7,Cc1ccc(-c2nc(CS(=O)(=O)CC(=O)NCc3ccc4c(c3)OCO4)c(C)o2)cc1,inactive
8,c1ccc(-c2cc3c(NCC4COc5ccccc5O4)ncnc3s2)cc1 (stereo not given),inactive
9,CSc1nc(-c2ccco2)nn1C(=O)c1ccccc1Cl,inactive
10,Cc1ccc(-n2c(-c3ccc(Cl)cc3)n[nH]c2=S)cc1,inactive
11,Oc1oc(-c2ccccc2Br)nc1/C=N/c1ccccn1,inactive
12,CCC(C)Sc1nc2c(c(=O)[nH]c(=O)n2C)n1CC(O)COc1cccc2ccccc12 (stereo not given),inactive
13,Cn1nnnc1SCC(=O)N1CCN(C(c2ccccc2)c2ccccc2)CC1,inactive
14,O=C(CN1CCC(NC(=O)C2CC2)CC1)Nc1ccccc1[N+](=O)[O-],inactive
15,Cc1ccc(C(C)(C)C)c(OCCCCN2CCCC2)c1,inactive
16,NC(=O)Nc1ccccc1C(=O)NCCc1ccccc1,inactive
17,O=C(NCC1CCCO1)c1cc2c([nH]c3ccccc32)c(-c2ccc(F)cc2)n1 (stereo not given),-11.5 (active)
18,CCc1cccc(C)c1NS(=O)(=O)c1c(C)nc2sccn2c1=O,inactive
19,CCN1CCN(c2sc(S(C)(=O)=O)nc2S(=O)(=O)c2ccc(Cl)cc2)CC1,inactive
20,Cc1cccc(CC(=O)N2CCN=C2SCc2ccc([N+](=O)[O-])cc2)c1,inactive
21,CNC(=O)c1[nH]cnc1C(=O)N[C@@H](CC(C)C)C(=O)OCc1ccccc1,inactive
22,COc1ccc(C(=O)/C=C/c2ccc(-c3ccccc3)cc2)cc1CSCC(=O)O,-7.93 (active)

row,SMILES,B-score
1,Cc1ccc(C(=O)CSc2ccccc2C(=O)O)cc1,inactive
2,COc1ccc(-c2cc(C(=O)N(C)Cc3ccccc3)c3ccccc3n2)cc1,-8.16 (active)
3,CCC(=O)N1CCCc2ccccc21,inactive
4,CCOc1ccccc1NC(=O)C1CCCN(S(=O)(=O)c2ccccc2)C1 (stereo not given),inactive
5,Cc1cc2oc(=O)cc(CN3CCN(Cc4ccccc4)CC3)c2cc1C,inactive
6,CN(C)CCCNC(=O)c1cc(C(=O)Cc2ccc(Cl)cc2)c[nH]1,inactive
7,O=C(CN1CCCCCC1)Nc1ccc(Br)cc1[N+](=O)[O-],inactive
8,Cc1ccc(N(Cc2ccccc2O)C(=O)c2ccccc2F)cc1,inactive
9,CCCN1C2=C(C(=O)CCC2)C(c2ccc(O)c(Br)c2)C2=C1CCCC2=O,inactive
10,COc1cccc(N(CC(=O)NC2CCCC2)C(=O)CCCC(=O)Nc2ccccn2)c1,inactive
11,COc1ccccc1CNC(=O)C1CCN(C(=O)[C@@H]2Cc3ccccc3CN2)CC1,inactive
12,Nc1cc(N)nc(SCc2ccc(Cl)cc2)n1,inactive
13,Cc1ccc(S(=O)(=O)NCc2csc(C)n2)c(C)c1,inactive
14,CN(C)c1ccc(/C=C2\NC(=S)N(Cc3ccccc3)C2=O)cc1,-12 (active)
15,CCCCCCOc1ccc(OC(=O)c2cccnc2)cc1,inactive
16,CCC(C)c1ccc(NC(=S)NCc2ccccn2)cc1 (stereo not given),inactive
17,CN1CCN(CCCNC(=O)c2ccc(/C=C3\Oc4ccccc4N(Cc4ccc(Cl)cc4)C3=O)cc2)CC1,-7.39 (active)
18,CCCCCCC(O)(CCN1CCCCC1)c1ccccc1 (stereo not given),inactive
19,COc1ccccc1NC(=O)COC(=O)c1ccccc1SCC(=O)N1CCCC1,inactive
20,CNC(=O)COC(=O)c1cc(-c2ccc(OC)cc2)nc2ccccc12,inactive
21,CCCCN1C(=O)/C(=C2/C=CC=CN2C)SC1=S,-8.69 (active)
